# Experimental data taken from ChEMBL document CHEMBL1133480, “Rational design, synthesis, and biological activity of benzoxazinones as novel factor Xa inhibitors” (J Med Chem, 2000).
# Key:
# [1] = target: T1, Coagulation factor X (Homo sapiens, UniProt P00742); experiment: In vitro inhibition of coagulation factor Xa.
# Method in brief: (§1)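 Enzyme was preincubated 1 h at room temperature with inhibitor across 14 concentrations (1 nM–100 μM final). A405 was read kinetically over 10 min at 37 °C. Percent inhibition came from the linear progress-curve slopes, typically in duplicate.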
# [2] = target: T2, Plasminogen (Homo sapiens, UniProt P00747); experiment: Inhibition of plasmin at 100 uM
# [3] = target: T3, Prothrombin (Homo sapiens, UniProt P00734); experiment: Inhibition of thrombin at 100 uM
# [4] = target: T4, Serine protease 1 (Homo sapiens, UniProt P07477); experiment: In vitro inhibitory activity against trypsin at 100 uM
# [5] = target: T2, Plasminogen; experiment: Compound was tested for in vitro inhibitory activity against plasmin at 100 uM
# [6] = target: T3, Prothrombin; experiment: Inhibition of thrombin; method in brief: as §1
# [7] = target: T4, Serine protease 1; experiment: In vitro inhibitory activity against trypsin; method in brief: as §1
# [8] = target: T2, Plasminogen; experiment: Compound was tested for in vitro inhibitory activity against plasmin; method in brief: as §1
# [9] = target: T3, Prothrombin; experiment: Compound was tested for in vitro inhibitory activity against thrombin at 100 uM
# [10] = target: Vitamin K-dependent protein C (Homo sapiens, UniProt P04070); experiment: Compound was tested for in vitro inhibitory activity against activated protein C
# [11] = Compound was tested for in vitro inhibitory activity against Chymotrypsinogen at 100 uM
# [12] = species on record: Homo sapiens; experiment: In Vitro evaluation for the concentration for 2 fold prolongation of Prolonged activated partial thromboplastin Time (aPTT) assay in human; assay type: functional
# Method in brief: (§2)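 Clotting assays (PT or aPTT) used pooled plasma from the named species with added inhibitor. The value is the concentration giving a 2-fold prolongation of clotting time. Determinations were done in duplicate.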
# [13] = species on record: Oryctolagus cuniculus; experiment: In Vitro evaluation for the concentration for 2 fold prolongation of Prothrombin Time (PT) assay in rabbit; assay type: functional; method in brief: as §2
# [14] = target: T1, Coagulation factor X; experiment: Compound was tested for in vitro inhibitory activity against Prothrombinase
# [15] = system: Canis familiaris; experiment: effect on the time to occlusion(TO) in the dog electrolytic injury model at the 0 ug/kg/min to the vein; assay type: functional, Canis lupus familiaris
# Method in brief: (§3)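 Anesthetized dogs received electrolytic injury to the endothelium as the thrombotic stimulus in the femoral artery and a vein. Agent was infused continuously at 0 (control), 1.25, 2.5, 5 or 10 μg/kg/min. Time to occlusion was recorded up to a maximum of 240 min. n = 12 control, 4 at 1.25, and 5 at each other dose; mean ± SEM.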
# [16] = system: Canis familiaris; experiment: effect on the time to occlusion(TO) in the dog electrolytic injury model at the 1.25 ug/kg/min to the artery; assay type: functional, Canis lupus familiaris; method in brief: as §3
# [17] = system: Canis familiaris; experiment: effect on the time to occlusion(TO) in the dog electrolytic injury model at the 1.25 ug/kg/min to the vein; assay type: functional, Canis lupus familiaris; method in brief: as §3
# [18] = system: Canis familiaris; experiment: effect on the time to occlusion(TO) in the dog electrolytic injury model at the 10 ug/kg/min to the artery; assay type: functional, Canis lupus familiaris; method in brief: as §3
# [19] = system: Canis familiaris; experiment: effect on the time to occlusion(TO) in the dog electrolytic injury model at the 10 ug/kg/min to the vein; assay type: functional, Canis lupus familiaris; method in brief: as §3
# [20] = system: Canis familiaris; experiment: effect on the time to occlusion(TO) in the dog electrolytic injury model at the 2.5 ug/kg/min to the artery; assay type: functional, Canis lupus familiaris; method in brief: as §3
# [21] = system: Canis familiaris; experiment: effect on the time to occlusion(TO) in the dog electrolytic injury model at the 2.5 ug/kg/min to the vein; assay type: functional, Canis lupus familiaris; method in brief: as §3
# [22] = system: Canis familiaris; experiment: effect on the time to occlusion(TO) in the dog electrolytic injury model at the 5 ug/kg/min to the artery; assay type: functional, Canis lupus familiaris; method in brief: as §3
# [23] = system: Canis familiaris; experiment: effect on the time to occlusion(TO) in the dog electrolytic injury model at the 5 ug/kg/min to the vein; assay type: functional, Canis lupus familiaris; method in brief: as §3
# [24] = system: Canis familiaris; experiment: effect on the time to occlusion(TO) in the dog electrolytic injury model at the 0 ug/kg/min to the artery; assay type: functional, Canis lupus familiaris; method in brief: as §3
# [25] = target: T5, Coagulation factor VII (Homo sapiens) (UniProt P08709); experiment: Compound was tested for in vitro inhibitory activity against coagulation factor VII at 100 uM
# T5 sequence (whole entry): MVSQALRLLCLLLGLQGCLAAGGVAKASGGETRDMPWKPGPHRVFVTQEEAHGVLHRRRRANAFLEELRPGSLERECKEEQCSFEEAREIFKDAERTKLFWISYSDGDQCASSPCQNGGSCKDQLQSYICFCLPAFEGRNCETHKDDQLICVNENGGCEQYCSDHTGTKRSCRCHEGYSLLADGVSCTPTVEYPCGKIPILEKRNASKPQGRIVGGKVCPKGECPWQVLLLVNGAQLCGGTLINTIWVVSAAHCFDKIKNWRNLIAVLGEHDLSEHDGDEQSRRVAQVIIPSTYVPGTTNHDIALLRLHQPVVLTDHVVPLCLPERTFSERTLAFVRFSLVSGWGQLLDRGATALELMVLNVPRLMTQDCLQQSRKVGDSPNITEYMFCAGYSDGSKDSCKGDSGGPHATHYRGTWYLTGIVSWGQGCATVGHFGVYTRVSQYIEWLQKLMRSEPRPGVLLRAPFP
# [26] = system: Oryctolagus cuniculus; experiment: effect on the time to occlusion in the rabbit Veno-venous Shunt model by administering through intravenous (IV) bolus (30 ug/kg) + infusion (1 ug/kg/min); assay type: functional
# Method in brief: (§4)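 Rabbit veno-venous shunt containing cotton threads. Test agent was given as an iv bolus plus continuous infusion at the stated dose. The endpoint was time to occlusion of the shunt vessel, observed over a 2-h window. Incidence of occlusion per group was recorded. n = 5 per dose group, mean ± SE.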
# [27] = species on record: Oryctolagus cuniculus; experiment: In Vitro evaluation for the concentration for 2 fold prolongation of Prolonged activated partial thromboplastin Time (aPTT) assay in rabbit; assay type: functional; method in brief: as §2
# [28] = system: Oryctolagus cuniculus; experiment: effect on the time to occlusion in the rabbit Veno-venous Shunt model by administering through intravenous (IV) bolus (90 ug/kg) + infusion (3 ug/kg/min); assay type: functional; method in brief: as §4
# [29] = system: Oryctolagus cuniculus; experiment: effect on the time to occlusion in the rabbit Veno-venous Shunt model by administering through intravenous (IV) bolus (60 ug/kg) + infusion (2 ug/kg/min); assay type: functional; method in brief: as §4
# [30] = species on record: Canis lupus familiaris; experiment: In Vitro evaluation for the concentration for 2 fold prolongation of Prothrombin Time (PT) assay in dog
# [31] = species on record: Homo sapiens; experiment: In Vitro evaluation for the concentration for 2 fold prolongation of Prothrombin Time (PT) assay in human
# [32] = species on record: Canis lupus familiaris; experiment: In Vitro evaluation for the concentration for 2 fold prolongation of Prolonged activated partial thromboplastin Time (aPTT) assay in dog
# [33] = target: T1, Coagulation factor X; experiment: Compound was tested for in vitro inhibitory activity against Coagulation factor X at 100 uM
# T1 sequence (P00742 41-179 limits assumed): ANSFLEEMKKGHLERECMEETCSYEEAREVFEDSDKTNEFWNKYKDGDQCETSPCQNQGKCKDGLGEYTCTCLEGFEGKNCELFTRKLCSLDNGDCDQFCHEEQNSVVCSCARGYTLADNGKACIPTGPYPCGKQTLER
# T1 sequence (P00742 235-488 limits assumed): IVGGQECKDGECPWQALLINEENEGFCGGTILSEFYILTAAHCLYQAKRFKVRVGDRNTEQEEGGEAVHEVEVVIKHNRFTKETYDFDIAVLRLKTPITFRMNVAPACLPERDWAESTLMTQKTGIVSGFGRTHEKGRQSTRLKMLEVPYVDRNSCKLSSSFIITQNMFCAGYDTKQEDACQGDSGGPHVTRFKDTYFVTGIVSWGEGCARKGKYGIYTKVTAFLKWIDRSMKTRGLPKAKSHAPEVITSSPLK
# T2 sequence (P00747 97-580 limits assumed): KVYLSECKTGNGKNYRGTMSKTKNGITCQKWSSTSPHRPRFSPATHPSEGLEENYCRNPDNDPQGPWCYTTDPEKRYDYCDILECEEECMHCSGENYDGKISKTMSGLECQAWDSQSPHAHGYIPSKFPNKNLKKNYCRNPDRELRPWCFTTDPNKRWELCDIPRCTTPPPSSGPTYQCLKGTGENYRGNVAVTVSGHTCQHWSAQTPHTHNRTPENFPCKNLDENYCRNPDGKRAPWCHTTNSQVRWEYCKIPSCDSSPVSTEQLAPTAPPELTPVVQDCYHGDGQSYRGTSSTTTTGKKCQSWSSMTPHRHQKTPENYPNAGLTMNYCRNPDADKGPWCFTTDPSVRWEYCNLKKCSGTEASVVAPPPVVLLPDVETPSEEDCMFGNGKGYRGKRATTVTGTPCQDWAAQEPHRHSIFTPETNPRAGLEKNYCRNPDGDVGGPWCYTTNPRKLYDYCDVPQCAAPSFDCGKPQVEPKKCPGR
# T2 sequence (P00747 581-810 limits assumed): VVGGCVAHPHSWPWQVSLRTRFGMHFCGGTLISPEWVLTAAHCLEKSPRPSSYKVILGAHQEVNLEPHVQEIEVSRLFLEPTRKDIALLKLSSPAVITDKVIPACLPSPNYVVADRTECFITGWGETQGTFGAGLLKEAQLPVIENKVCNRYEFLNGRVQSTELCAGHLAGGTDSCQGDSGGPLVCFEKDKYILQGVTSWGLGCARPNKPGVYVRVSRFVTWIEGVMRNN
# T4 sequence (P07477 whole entry): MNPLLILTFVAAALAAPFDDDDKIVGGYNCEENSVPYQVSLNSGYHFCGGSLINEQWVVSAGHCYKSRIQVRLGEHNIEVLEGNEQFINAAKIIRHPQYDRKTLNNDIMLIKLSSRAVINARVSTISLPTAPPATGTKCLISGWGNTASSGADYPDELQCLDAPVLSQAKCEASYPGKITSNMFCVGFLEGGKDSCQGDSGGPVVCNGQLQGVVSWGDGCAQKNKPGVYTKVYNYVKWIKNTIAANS
# Vitamin K-dependent protein C, sequence (P04070 43-197 limits assumed): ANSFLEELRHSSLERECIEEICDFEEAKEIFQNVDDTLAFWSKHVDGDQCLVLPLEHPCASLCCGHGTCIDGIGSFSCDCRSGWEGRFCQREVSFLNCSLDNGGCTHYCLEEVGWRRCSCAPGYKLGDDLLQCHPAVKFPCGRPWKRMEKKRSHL
# Vitamin K-dependent protein C, sequence (P04070 212-461 limits assumed): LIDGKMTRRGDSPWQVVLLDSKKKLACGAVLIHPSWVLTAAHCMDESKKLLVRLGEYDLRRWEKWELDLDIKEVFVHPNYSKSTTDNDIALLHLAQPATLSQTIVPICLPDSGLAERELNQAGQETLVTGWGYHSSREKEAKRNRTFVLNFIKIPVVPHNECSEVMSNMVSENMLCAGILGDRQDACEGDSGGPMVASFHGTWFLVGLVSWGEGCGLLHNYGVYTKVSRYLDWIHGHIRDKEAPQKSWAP
compound,measurement,setting,value
CC1CCCC(C)N1CCCCCN1C(=O)C(c2cccc(C(=N)NO)c2)Oc2ccccc21 (centres undefined),IC50,[1],5.6 µM
same,inhibition,[2],11%
same,inhibition,[3],19%
same,inhibition,[4],21%
CC1CCCC(C)N1CCCCCN1C(=O)C(c2ccc(C(=N)NO)cc2)Oc2ccccc21 (centres undefined),IC50,[1],66 µM
same,inhibition,[2],10%
same,inhibition,[3],18%
same,inhibition,[4],8%
CC1CCCC(C)N1CCCCCN1C(=O)C(c2ccc(Cl)cc2)Oc2ccccc21 (centres undefined),IC50,[1],23 µM
same,inhibition,[2],30%
same,inhibition,[3],38%
same,inhibition,[4],46%
CC(C)N(CCCCCN1C(=O)C(c2cccc(C(=N)N)c2)Oc2ccccc21)C(C)C (centres undefined),IC50,[1],0.12 µM
same,inhibition,[5],72%
same,IC50,[6],1.2 µM
same,IC50,[7],1.2 µM
CCCCCCN(CCCCCC)CCCCCN1C(=O)C(c2cccc(C(=N)N)c2)Oc2ccccc21 (centres undefined),IC50,[1],1.6 µM
same,IC50,[8],2.2 µM
same,IC50,[6],1.9 µM
same,IC50,[7],2.5 µM
CC1CCCC(C)N1CCCCCN1C(=O)C(c2ccc(C(=N)S)cc2)Oc2ccccc21 (centres undefined),IC50,[1],34 µM
same,inhibition,[2],44%
same,inhibition,[3],32%
same,inhibition,[4],7.8%
CC1CCCC(C)N1CCCCCN1C(=O)C(c2ccccc2)Oc2ccccc21 (centres undefined),IC50,[1],27 µM
same,inhibition,[5],26%
same,inhibition,[3],19%
same,inhibition,[4],2.8%
CC1CCCC(C)N1CCCCCN1C(=O)C(c2cccc(CN)c2)Oc2ccccc21 (centres undefined),IC50,[1],0.84 µM
same,IC50,[8],25 µM
same,IC50,[7],7.8 µM
same,inhibition,[9],64%
CC1CCCC(C)N1CCCCCN1C(=O)C(c2cccc(C(=N)N)c2)Oc2ccccc21 (centres undefined),IC50,[10],23 µM
same,IC50,[1],0.003 µM
same,inhibition,[11],24%
same,Concentration,[12],0.34 µM
same,IC50,[8],8.4 µM
same,Concentration,[13],0.33 µM
same,IC50,[14],0.004 µM
same,TO,[15],120 min
same,TO,[16],148 min
same,TO,[17],125 min
same,TO,[18],240 min
same,TO,[19],240 min
same,TO,[20],167 min
same,TO,[21],144 min
same,TO,[22],240 min
same,TO,[23],220 min
same,TO,[24],87 min
same,inhibition,[25],32%
same,TO,[26],27 min
same,Concentration,[27],0.15 µM
same,TO,[28],98 min
same,TO,[29],37 min
same,Concentration,[30],0.57 µM
same,Concentration,[31],0.17 µM
same,Concentration,[32],0.19 µM
COc1cc(C2Oc3ccccc3N(CCCCCN3C(C)CCCC3C)C2=O)cc(OC)c1OC (centres undefined),inhibition,[33],30%
same,inhibition,[2],20%
same,inhibition,[3],30%
same,inhibition,[4],12%
CC1CCCC(C)N1CCCCCN1C(=O)C(c2ccc(C(=N)N)cc2)Oc2ccccc21 (centres undefined),IC50,[1],7.9 µM
same,inhibition,[2],80%
same,IC50,[6],1.7 µM
same,IC50,[7],13 µM
CC1CCCC(C)N1CCCCCN1C(=O)C(c2ccccc2Cl)Oc2ccccc21 (centres undefined),IC50,[1],16 µM
same,inhibition,[2],23%
same,IC50,[6],65 µM
same,IC50,[7],39 µM
COc1ccc(C2Oc3ccccc3N(CCCCCN3C(C)CCCC3C)C2=O)cc1 (centres undefined),IC50,[1],4.9 µM
same,inhibition,[2],19%
same,inhibition,[3],29%
same,inhibition,[4],2.3%
CC1CCCC(C)N1CCCCCN1C(=O)C(c2cccc(C(N)=NN3CCOCC3)c2)Oc2ccccc21 (centres undefined),IC50,[1],1.5 µM
